B1: tRNA (parent)
chain: GUUCCGUUGGCGUAAUGGUAACGCGUCUCCCUCCUAAGGAGAAGACUGCGGGUUCGAGUCCCGUACGGAACG

Variants of: B1
Experiment: yeast fitness, log relative to wild type (ln ratio); higher = fitter; tRNA-Arg(CCU), competitive growth, 37 C, 1 M NaCl
How it was run: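 A combinatorial tRNA-Arg(CCU) variant library was carried on a HIS3 centromeric plasmid in BY4742 lacking the chromosomal gene, from two independent transformations. Pools grew 4 generations in SC-HIS at 30 °C, then ~6.5 generations (~26.5 h) in SC-HIS 1M NaCl at 37 °C, with three outputs per input. Variants were counted by 125 bp paired-end Illumina sequencing. Fitness is ln of each genotype's generations (OD-scaled log2 output/input frequency, inverse-variance weighted across replicates) over the wild-type's.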

In order of rising “yeast fitness (ln)” value:
1. AGUCCGUUGGCGUAAUGGUAACGCGUUUCCCUCCUAAGGAGAAGACUGCGGGUUCGAGUCCCGUAUGGGUUG  -0.511
2. AGUCCGUUGGCGUAAUGGUAACGCGUUUCCCUCCUAAGGAGAAGAUUGCGGGUUCGAGUCCCGUACGGAGUG  -0.503
3. AGUCCGUUGGCGUAAUGGUAACGCGUUUCCCUCCUAAGGAGACGACUGCGGGUUCGAGUCCCGUAAGGAUUG  -0.499
4. AGUCCGUUGGCGUAAUGGUAACGCGUUUCCCUCCUAAGGAGACGACUGCGGGUUCGAGUCCCGUAAGGGGUG  -0.472
5. AGUCCGUUGGCGUAAUGGUAACGCGUUUCCCUCCUAAGGAGACGACUGCGGGUUCGAGUCCCGUAUGGAAUG  -0.452
6. AGUCCGUUGGCGUAAUGGUAACGCGUUUCCCUCCUAAGGAGAAGAUUGCGGGUUCGAGUCCCGUAUGGGUUG  -0.429
7. AGUCCGUUGGCGUAAUGGUAACGCGUUUCCCUCCUAAGGAGAAGACUGCGGGUUCGAGUCCCGUAUGGGGUG  -0.416
8. AGUCCGUUGGCGUAAUGGUAACGCGUUUCCCUCCUAAGGAGAAGACUGCGGGUUCGAGUCCCGUACGGGUUG  -0.386
9. AGUCCGUUGGCGUAAUGGUAACGCGUUUCCCUCCUAAGGAGACGACUGCGGGUUCGAGUCCCGUAUGGAUUG  -0.382
10. AGUCCGUUGGCGUAAUGGUAACGCGUUUCCCUCCUAAGGAGAAGACUGCGGGUUCGAGUCCCGUAAGGGUUG  -0.342
11. AGUCCGUUGGCGUAAUGGUAACGCGUUUCCCUCCUAAGGAGAAGACUGCGGGUUCGAGUCCCGUAUGGAGUG  -0.321
12. AGUCCGUUGGCGUAAUGGUAACGCGUUUCCCUCCUAAGGAGAAGACUGCGGGUUCGAGUCCCGUAAGGAGUG  -0.306
13. AGUCCGUUGGCGUAAUGGUAACGCGUUUCCCUCCUAAGGAGAAGAUUGCGGGUUCGAGUCCCGUACGGGGUG  -0.292
14. AGUCCGUUGGCGUAAUGGUAACGCGUUUCCCUCCUAAGGAGAAGAUUGCGGGUUCGAGUCCCGUAUGGGGUG  -0.267
15. AGUCCGUUGGCGUAAUGGUAACGCGUUUCCCUCCUAAGGAGAAGAUUGCGGGUUCGAGUCCCGUAUGGGUCG  -0.265
16. AGUCCGUUGGCGUAAUGGUAACGCGUUUCCCUCCUAAGGAGAAGACUGCGGGUUCGAGUCCCGUACGGGAUG  -0.251
17. AGUCCGUUGGCGUAAUGGUAACGCGUUUCCCUCCUAAGGAGAAGACUGCGGGUUCGAGUCCCGUAAGGAGCG  -0.25
18. AGUCCGUUGGCGUAAUGGUAACGCGUUUCCCUCCUAAGGAGAAGAUUGCGGGUUCGAGUCCCGUAUGGGGCG  -0.231
19. AGUCCGUUGGCGUAAUGGUAACGCGUUUCCCUCCUAAGGAGAAGAUUGCGGGUUCGAGUCCCGUAUGGAGUG  -0.218
20. AGUCCGUUGGCGUAAUGGUAACGCGUUUCCCUCCUAAGGAGAAGAUUGCGGGUUCGAGUCCCGUAUGGAAUG  -0.21
21. AGUCCGUUGGCGUAAUGGUAACGCGUUUCCCUCCUAAGGAGAAGAUUGCGGGUUCGAGUCCCGUACGGGGCG  -0.21
22. AGUCCGUUGGCGUAAUGGUAACGCGUUUCCCUCCUAAGGAGAAGAUUGCGGGUUCGAGUCCCGUACGGGUCG  -0.207
23. AGUCCGUUGGCGUAAUGGUAACGCGUUUCCCUCCUAAGGAGAAGAUUGCGGGUUCGAGUCCCGUACGGGAUG  -0.206
24. AGUCCGUUGGCGUAAUGGUAACGCGUUUCCCUCCUAAGGAGAAGAUUGCGGGUUCGAGUCCCGUAAGGAGUG  -0.203
25. AGUCCGUUGGCGUAAUGGUAACGCGUUUCCCUCCUAAGGAGAAGAUUGCGGGUUCGAGUCCCGUAAGGAGCG  -0.195
26. AGUCCGUUGGCGUAAUGGUAACGCGUUUCCCUCCUAAGGAGAAGACUGCGGGUUCGAGUCCCGUAUGGAGCG  -0.194
27. AGUCCGUUGGCGUAAUGGUAACGCGUUUCCCUCCUAAGGAGAAGAUUGCGGGUUCGAGUCCCGUACGGGUUG  -0.18
28. AGUCCGUUGGCGUAAUGGUAACGCGUUUCCCUCCUAAGGAGAAGAUUGCGGGUUCGAGUCCCGUAUGGAGCG  -0.167
29. AGUCCGUUGGCGUAAUGGUAACGCGUUUCCCUCCUAAGGAGAAGACUGCGGGUUCGAGUCCCGUAAGGAUCG  -0.165
30. AGUCCGUUGGCGUAAUGGUAACGCGUUUCCCUCCUAAGGAGACGACUGCGGGUUCGAGUCCCGUACGGAAUG  -0.16
31. AGUCCGUUGGCGUAAUGGUAACGCGUUUCCCUCCUAAGGAGAAGAUUGCGGGUUCGAGUCCCGUACGGAAUG  -0.159
32. AGUCCGUUGGCGUAAUGGUAACGCGUUUCCCUCCUAAGGAGAAGACUGCGGGUUCGAGUCCCGUAAGGAAUG  -0.147
33. AGUCCGUUGGCGUAAUGGUAACGCGUUUCCCUCCUAAGGAGAAGAUUGCGGGUUCGAGUCCCGUAAGGAUCG  -0.138
34. AGUCCGUUGGCGUAAUGGUAACGCGUUUCCCUCCUAAGGAGAAGAUUGCGGGUUCGAGUCCCGUAUGGAUCG  -0.123
35. AGUCCGUUGGCGUAAUGGUAACGCGUUUCCCUCCUAAGGAGACGACUGCGGGUUCGAGUCCCGUAUGGAACG  -0.123
36. AGUCCGUUGGCGUAAUGGUAACGCGUUUCCCUCCUAAGGAGAAGAUUGCGGGUUCGAGUCCCGUACGGAACG  -0.0532
37. AGUCCGUUGGCGUAAUGGUAACGCGUUUCCCUCCUAAGGAGAAGAUUGCGGGUUCGAGUCCCGUACGGAUUG  -0.0144

Reference: the RNAGym collection of RNA variant scans (doi:10.1038/s41586-018-0170-7)
